High-throughput results as filed in PubChem.
V-ATPase pHluor – alters yeast V-ATPase proton transport | S. cerevisiae, pHLuorin cytosolic pH fluorescence | response, % at 10 µM | hit rate 0.37% among 350,000; in the data active = response mostly above about 7.3%, no sharp cut-off; inactive = mostly below about 5.4%; note: actives read high
ABCB6 inh MLPCN – inhibitors of human ABC transporter ABCB6; K562-ABCB6 porphyrin accumulation, flow cytometry, 1 h; stronger effect = lower value; AID 602162; hit rate 0.19% among 360,000; fluorescence ratio to DMSO, % at 10 µM;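 active = fluorescence ratio to DMSO below 75%, the collection mean minus 3 SD; inconclusive = too few cells collected in the well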;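 note: signal is porphyrin accumulated inside mitochondria; 100% equals median channel fluorescence of DMSO control wells; lower ratio means ABCB6 inhibition with less porphyrin fluorescence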
pCIP destab – p/CIP protein destabilization; Q05BA5; F442A p/CIP-EGFP cells, EGFP fluorescence, 16 h; decrease of EGFP signal, % at 10 µM; hit rate 0.01% among 290,000; AID 1984;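 active = EGFP signal decrease of at least 30% at 10 µM or well 3 SD below plate mean, unless failing retest; inactive = the rest, including hits failing retest or dose response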
Target sequence (Q05BA5 1-1403): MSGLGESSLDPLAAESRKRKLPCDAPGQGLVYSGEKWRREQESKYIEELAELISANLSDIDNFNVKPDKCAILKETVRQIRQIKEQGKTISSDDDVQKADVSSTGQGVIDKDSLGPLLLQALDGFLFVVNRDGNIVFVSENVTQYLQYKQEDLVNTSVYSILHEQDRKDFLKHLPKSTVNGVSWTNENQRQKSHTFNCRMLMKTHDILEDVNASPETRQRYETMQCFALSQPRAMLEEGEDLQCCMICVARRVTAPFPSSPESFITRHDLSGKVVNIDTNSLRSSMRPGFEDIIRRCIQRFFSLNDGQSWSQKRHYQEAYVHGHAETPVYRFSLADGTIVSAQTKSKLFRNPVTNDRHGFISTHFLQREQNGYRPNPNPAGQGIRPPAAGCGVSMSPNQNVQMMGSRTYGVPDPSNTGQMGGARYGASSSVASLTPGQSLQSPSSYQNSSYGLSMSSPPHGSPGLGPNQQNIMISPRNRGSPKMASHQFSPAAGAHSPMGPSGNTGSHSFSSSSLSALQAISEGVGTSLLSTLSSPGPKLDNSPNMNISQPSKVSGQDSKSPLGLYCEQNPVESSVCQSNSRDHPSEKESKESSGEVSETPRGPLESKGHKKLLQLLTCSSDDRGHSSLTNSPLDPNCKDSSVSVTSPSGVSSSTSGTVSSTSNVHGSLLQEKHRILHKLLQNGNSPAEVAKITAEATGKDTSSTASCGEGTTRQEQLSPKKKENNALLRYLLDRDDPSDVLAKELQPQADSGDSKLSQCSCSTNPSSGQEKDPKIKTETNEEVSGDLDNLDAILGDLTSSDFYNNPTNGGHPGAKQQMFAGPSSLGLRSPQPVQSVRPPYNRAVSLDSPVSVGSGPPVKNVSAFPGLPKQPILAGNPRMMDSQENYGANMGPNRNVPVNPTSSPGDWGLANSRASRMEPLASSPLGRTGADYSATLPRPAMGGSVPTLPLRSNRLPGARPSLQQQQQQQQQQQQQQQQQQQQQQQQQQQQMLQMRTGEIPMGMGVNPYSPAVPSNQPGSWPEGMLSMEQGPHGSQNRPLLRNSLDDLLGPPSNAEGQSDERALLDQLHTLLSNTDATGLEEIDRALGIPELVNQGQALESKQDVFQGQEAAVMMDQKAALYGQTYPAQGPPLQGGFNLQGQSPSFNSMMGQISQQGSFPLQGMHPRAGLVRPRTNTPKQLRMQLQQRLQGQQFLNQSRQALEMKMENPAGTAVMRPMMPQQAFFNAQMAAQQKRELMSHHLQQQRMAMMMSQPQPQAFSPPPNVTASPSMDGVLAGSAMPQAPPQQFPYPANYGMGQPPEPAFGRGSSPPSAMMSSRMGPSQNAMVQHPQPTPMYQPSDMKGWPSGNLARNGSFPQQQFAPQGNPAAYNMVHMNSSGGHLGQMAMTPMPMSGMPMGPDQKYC
Dynein cargo inh – dynein cargo transport inhibition; 3617.4 mouse cells, GR-EGFP nuclear translocation imaging; test concentration mostly 20 µM; stimulated with dexamethasone, 1 µM; stronger effect = lower value; z-score, hits read low; hit rate 0.47% among 220,000;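 active = plate z-score of nuclear minus cytoplasmic receptor signal below a set negative limit, without overly bright fluorescence or cell loss, cut at about -3.5 in these data, passing the limit was not always enough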;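 note: z-score of nuclear minus cytoplasmic ring GR-EGFP intensity difference per well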
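Buffer or medium: tet-free medium with charcoal-stripped serum / Also added: dexamethasone agonist, 1.0 µM final, for 30 min / Timing: induction 48 h, compound 1 h, agonist 30 min / Measured by: high-content fluorescence imaging after fixation / Read-out: nuclear-to-cytoplasmic GR-EGFP distribution per well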
KCC2 mod – modulators of human KCC2 chloride dependent transport; KCC2 cells, thallium flux FluoZin-2 fluorescence; B-score of Tl+ flux slope (higher = more flux/activation; lower = inhibition) at 10 µM; hit rate 2.2% among 190,000;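 active = thallium flux slope and its plate-corrected score both differing from the plate sample mean at a set confidence after two filtering rounds, in either direction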;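 note: slope of fluorescence scaled to starting intensity during 10 to 20 s after thallium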
KCC2 sec1 – KCC2 (human) modulation, secondary assay; shares compounds with KCC2 mod; normalised thallium flux (F/F0 slope) at 10 µM; HEK293-KCC2, thallium flux, FluoZin2 fluorescence; stronger effect = higher value; hit rate 15% among 3,700;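 active = thallium flux slope above the same plate's solvent-only control mean plus 3 SD; inconclusive = the two replicate wells disagree; inactive = no significant difference from solvent-only control wells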
KCC2 bumet counter – bumetanide-insensitive thallium flux in KCC2 cells with ouabain, counter-screen; shares compounds with KCC2 mod; HEK293-KCC2 + bumetanide/ouabain, thallium flux FluoZin2; stronger effect = higher value; normalized thallium flux at 10 µM; hit rate 49% among 3,700; AID 1714;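 active = thallium entry rate above the same plate's blocked-transporter control wells by more than 3 SD; inconclusive = the two repeat wells disagree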;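 note: raw slope of fluorescence over initial fluorescence between 10 and 20 s after thallium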
KCC2 sec2 – confirmation of human KCC2 transport modulators | shares compounds with KCC2 mod | HEK293-KCC2, thallium flux FluoZin2 fluorescence; actives lie on both sides; F/F0 rise rate, 10–20 s post-thallium | normalized thallium flux at 10 µM | hit rate 23% among 3,700;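 active = thallium flux slope more than 3 SD above or below the plate's solvent-only control mean, mostly below; inconclusive = the two repeat wells disagreed; inactive = no significant shift from solvent-only controls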;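 note: raw slope with 0.1% DMSO as baseline and bumetanide as block control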
HEK counter1 – counter-screen for KCC2 modulators: effect in parental HEK293 cells | shares compounds with KCC2 mod | thallium flux FluoZin2, ouabain; baseline-ratio fluorescence slope, 10–20 s after thallium | thallium flux rate (normalised fluorescence) at 10 µM | hit rate 46% among 3,700;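 active = thallium flux rate significantly above the same plate's solvent-only control wells, beyond their mean plus 3 SD; inconclusive = the two replicate wells gave conflicting results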
KCC2 retest ouab – confirmation of human KCC2 modulators with ouabain | shares compounds with KCC2 mod | raw Tl+ flux slope (below DMSO = inhibition, above = activation) at 10 µM | hit rate 48% among 3,700 | HEK293-KCC2, thallium flux FluoZin2 fluorescence; bidirectional: low = inhibitor, high = activator;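 active = thallium flux slope beyond 3 SD from same-plate DMSO control mean in most replicates, usually higher, sometimes lower; inconclusive = repeat tests gave conflicting results; inactive = no significant difference from controls in most replicates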;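 note: slope of initial-normalized fluorescence between seconds 10 and 20 after thallium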
HEK counter2 – acts in parental HEK cells, second KCC2 counter-screen; shares compounds with KCC2 mod; HEK293 parental, thallium flux FluoZin-2 fluorescence slope; thallium flux slope at 10 µM; hit rate 33% among 3,700; AID 1718;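 active = thallium flux slope above the same plate's solvent-control mean plus 3 SD in both duplicate wells; inconclusive = duplicate wells that disagreed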;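 note: run without ouabain in cells lacking the KCC2 cotransporter; slope of fluorescence scaled to its starting value between 10 and 20 s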
* hit, by the source's call; ? = inconclusive; . = no result shown. This is one part of a sample in which hits are shown more often than they occur.

SMILES	V-ATPase pHluor	ABCB6 inh MLPCN	pCIP destab	Dynein cargo inh	KCC2 mod	KCC2 sec1	KCC2 bumet counter	KCC2 sec2	HEK counter1	KCC2 retest ouab	HEK counter2
COc1cccc(-c2nc(CS(=O)CC(=O)N3CCC4(CC3)OCCO4)c(C)o2)c1 (stereo unspecified)	1	92	-15	-0.84	-5.5*	0.0071	0.0046	?	0.0066	0.017	0.0097
CCCCCCn1c(O)c(C=NC2CCN(Cc3ccccc3)CC2)c(=O)[nH]c1=O	-3	105	2	-0.094	.	0.018	0.0046	?	0.007	0.015	0.0096
COC(=O)C1=C(c2cccc(OC)c2OC)C[C@@H]2CC[C@H]1N2C(=O)N1CCCC1	-3	98	.	.	.	.	.	.	.	.	.
CCC1(CC)C(=O)NC(=O)N(CCc2ccccn2)C1=O	1	91	.	.	.	.	.	.	.	.	.
O=c1c(C=NCc2cccs2)c(O)n(C2CCCCC2)c(=O)n1C1CCCCC1	0	91	-3	1.3	-3*	?	0.0044	0.03	0.0072	0.02	0.01
COC(=O)C1=C(c2c(C)noc2C)C[C@@H]2CC[C@H]1N2C(=O)NCCCOC(C)C	-5	92	.	.	.	.	.	.	.	.	.
O=c1c2cc(Br)ccc2[nH]c(=S)n1-c1ccccc1	6	98	-5	-0.89	20*	0.008	0.027*	0.042*	0.022*	0.033*	0.023*
COC(=O)C1=C(c2cc3ccccc3o2)C[C@@H]2CC[C@H]1N2C(=O)NCc1cccc2ccccc12	4	102	.	.	.	.	.	.	.	.	.
CC1(c2ccccc2)NCCN2C(=O)CSC21 (stereo unspecified)	-1	101	10	-0.59	-2.3	0.0086	0.0061	0.035	0.0045	0.02	0.011
O=C1NC(=O)C(=Cc2coc3ccccc3c2=O)C(=O)N1	3	102	5	0.094	-4.1*	0.0058	0.0058*	?	0.0059*	0.014*	0.0099
CC(NC(C)(C)C)C(=O)c1cccc(Cl)c1 (stereo unspecified)	4	100	2	-0.44	7.7*	0.0058	0.0043	0.029	0.0071	0.018	0.0094
COc1cc2c(cc1OC)-c1c(OC)c(OC)cc3c1[C@H](C2)[N+](C)(C)CC3	2	97	0	-0.44	3.1*	0.0075	?	0.029	0.0076	0.018	0.011
CC(=O)N1Cc2cnnn2-c2ccccc2C1(C)C#N (stereo unspecified)	4	97	.	.	.	.	.	.	.	.	.
O=P1(Oc2ccccc2)C[C@@H](O)[C@@H](O)[C@H](COCc2ccccc2)O1 (stereo partly specified)	1	96	1	0.17	0.31	.	.	.	.	.	.
CCCCCC(=O)N[C@@H](c1ccccc1)[C@@H](O)C(=O)O[C@H]1C[C@@]2(O)[C@@H](OC(=O)c3ccccc3)C3[C@](C)(C(=O)[C@H](O)C(=C1C)C2(C)C)[C@@H](OC1OCC(O)C(O)C1O)C[C@H]1OC[C@@]31OC(C)=O (stereo partly specified)	-3	102	11	.	.	.	.	.	.	.	.
CC(C)NC(C)C(=O)c1ccc2ccccc2c1 (stereo unspecified)	-4	105	-3	-0.74	1.4	.	.	.	.	.	.
O=c1c2ccccc2[nH]c(=S)n1-c1ccc(Br)cc1	-1	92	10	-0.79	20*	0.0064	0.041*	0.042*	0.028*	0.044*	0.027*
O=C1N(CN2CCOCC2)c2ccccc2C1(O)c1c[nH]c2ccccc12 (stereo unspecified)	-2	99	3	-0.92	.	0.0091	?	0.03	0.0074	0.021	0.011
